Test results reported in ChEMBL document CHEMBL1799920, “Total synthesis and pharmacological characterization of solomonsterol A, a potent marine pregnane-X-receptor agonist endowed with anti-inflammatory activity” (J Med Chem, 2011).
Calls of active or inactive are those of the source.

How the values were obtained:
Conditions in all cases: C57Bl/6
Mus musculus [1] = assay: Antiinflammatory activity against trinitrobenzenesulfonic acid-induced colitis in human PXR expressing transgenic C57/BL6 mouse assessed as decrease in colonic myeloperoxidase level at 10 mg/kg, ip administered on day 1 after TNBS challenge measured after 5 days; format: functional, organism-based; set-up: dose 10 mg/kg
Method in brief: (§1)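 Therapeutic protocol in male hPXR mice. Colitis was induced with intrarectal TNBS 0.5 mg/mouse in 50% ethanol after a 16 h fast and light ketamine/xylazine anaesthesia. Drug at 10 mg/kg was given once daily from day 1 after TNBS. Mice were sacrificed 5 days after TNBS; n = 4–6 per group.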

Mus musculus [2] = assay: Antiinflammatory activity against trinitrobenzenesulfonic acid-induced colitis in human PXR expressing transgenic C57/BL6 mouse assessed as decrease in thickness of colon at 10 mg/kg, ip qd administered 3 days before TNBS challenge measured after 7 days; format: functional, organism-based; set-up: dose 10 mg/kg
Method in brief: (§2)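 Male hPXR mice (human PXR on mouse PXR-null background). Fasted 16 h and lightly anaesthetised with ketamine/xylazine, then given TNBS 0.5 mg/mouse in 50% ethanol intrarectally in 150 μL. Drug was dissolved in DMSO, diluted in 1% methylcellulose and given i.p. once daily for 3 days before TNBS. Vehicle controls received methylcellulose. Mice were sacrificed 4 days after TNBS; n = 6–7 per group.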

Mus musculus [3] = assay: Antiinflammatory activity against trinitrobenzenesulfonic acid-induced colitis in human PXR expressing transgenic C57/BL6 mouse assessed as decrease in thickness of colon at 10 mg/kg, ip administered on day 1 after TNBS challenge measured after 5 days; format: functional, organism-based; set-up: dose 10 mg/kg; method in brief: as §1
Mus musculus [4] = assay: Antiinflammatory activity against trinitrobenzenesulfonic acid-induced colitis in human PXR expressing transgenic C57/BL6 mouse assessed as decrease in leukocyte infiltration in colon at 10 mg/kg, ip administered on day 1 after TNBS challenge measured after 5 days by microscopically; format: functional, organism-based; set-up: dose 10 mg/kg; method in brief: as §1
Mus musculus [5] = assay: Antiinflammatory activity against trinitrobenzenesulfonic acid-induced colitis in human PXR expressing transgenic C57/BL6 mouse assessed as decrease in vascular density in colon at 10 mg/kg, ip administered on day 1 after TNBS challenge measured after 5 days by microscopically
Mus musculus [6] = assay: Antiinflammatory activity against trinitrobenzenesulfonic acid-induced colitis in human PXR expressing transgenic C57/BL6 mouse assessed as increase in TGF-beta1 protein level in colon at 10 mg/kg, ip qd after 5 days
Mus musculus [7] = assay: Antiinflammatory activity against trinitrobenzenesulfonic acid-induced colitis in human PXR expressing transgenic C57/BL6 mouse assessed as decrease in appearance of epithelial erosions in colon at 10 mg/kg, ip qd administered 3 days before TNBS challenge measured after 7 days by haematoxylin/eosin staining; format: functional, organism-based; set-up: dose 10 mg/kg; method in brief: as §2
Mus musculus [8] = assay: Antiinflammatory activity against trinitrobenzenesulfonic acid-induced colitis in human PXR expressing transgenic C57/BL6 mouse assessed as decrease in microscopic colon damage at 10 mg/kg, ip qd administered 3 days before TNBS challenge measured after 7 days; format: functional, organism-based; set-up: dose 10 mg/kg; method in brief: as §2
Mus musculus [9] = assay: Antiinflammatory activity against trinitrobenzenesulfonic acid-induced colitis in human PXR expressing transgenic C57/BL6 mouse assessed as decrease in weight loss at 10 mg/kg, ip qd administered 3 days before TNBS challenge measured after 7 days; format: functional, organism-based; set-up: dose 10 mg/kg; method in brief: as §2
Mus musculus [10] = assay: Antiinflammatory activity against trinitrobenzenesulfonic acid-induced colitis in human PXR expressing transgenic C57/BL6 mouse assessed as increase in IL-10 protein level in colon at 10 mg/kg, ip qd after 5 days by ELISA; format: functional, organism-based; set-up: dose 10 mg/kg; method in brief: as §2
Mus musculus [11] = assay: Antiinflammatory activity against trinitrobenzenesulfonic acid-induced colitis in human PXR expressing transgenic C57/BL6 mouse assessed as decrease in edema of colon at 10 mg/kg, ip administered on day 1 after TNBS challenge measured after 5 days; format: functional, organism-based; set-up: dose 10 mg/kg; method in brief: as §1

Measured: Activity

C[C@H](CCCOS(=O)(=O)O)[C@H]1CC[C@H]2[C@@H]3CC[C@H]4C[C@H](OS(=O)(=O)O)[C@@H](OS(=O)(=O)O)C[C@]4(C)[C@H]3CC[C@]12C [SOLOMONSTEROL A]
active: Mus musculus [1] | Mus musculus [2] | Mus musculus [3] | Mus musculus [4] | Mus musculus [5] | Mus musculus [6] | Mus musculus [7] | Mus musculus [8] | Mus musculus [9] | Mus musculus [10] | Mus musculus [11]
